Most compounds without a hit are left out; they make up all but 9.2% or so of the library.
Autophagy mod: autophagy modulation, high-content screen; calls only at 10 µM (by protocol); 190,000 compounds, 0.98% hits; MEF GFP-LC3 puncta imaging; test concentration mostly 10 µM;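 active = percentage of spot-positive cells more than 3 SD above its plate mean, without a fluorescence outlier flag or 80% toxicity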
Dynein cargo inh: blocks dynein driven cargo transport along microtubules. 220,000 compounds, 0.47% hits. z-score, hits read low. 3617.4 mouse cells, GR-EGFP nuclear translocation imaging; test concentration mostly 20 µM; stimulated with dexamethasone, 1 µM; active compounds read low. AID 1381;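 active = plate z-score of nuclear minus cytoplasmic receptor signal below a set negative limit, without overly bright fluorescence or cell loss, cut at about -3.5 in these data, passing the limit was not always enough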;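 also: z-score of nuclear minus cytoplasmic ring GR-EGFP intensity difference per well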
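Medium: Induction medium lacking tetracycline, stripped serum | Probe or stimulus: 1.0 µM final dexamethasone stimulus | Schedule: 48 h induction, then 1 h compound, then 30 min agonist, 37 °C | Signal: Automated 10x imaging of fixed Hoechst-stained cells | Evaluation: Per-cell GR-EGFP intensity, nucleus versus surrounding cytoplasmic ring, well-averaged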
Lmaj promast: Leishmania major promastigote growth inhibition; Leishmania major promastigotes, resazurin fluorescence viability; inhibition, % at 10 µM; 200,000 compounds, 9% hits; in the data active = inhibition above about 50%;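 also: promastigotes grown with compound for 44 hours at 28 °C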
HCT116 PTEN-null: PTEN-deleted cell growth suppression. HCT116 PTEN-null viability, CellTiter-Glo, 60 h; active compounds read low. viability, % at 10 µM. 140,000 compounds, 1.2% hits. AID 827;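 active = viability at or below a set limit, 4 SD under the median of all tested compounds, cut at about 3.7% in these data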;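 also: PTEN knockout HCT116 line with beta catenin targeted HCT116 as companion control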
HCT116 bCat-KO: beta-catenin-lacking colon tumor cell growth suppression | HCT116 beta-catenin knockout viability, CellTiter-Glo, 60 h; active compounds read low | viability, % at 10 µM | 140,000 compounds, 1.5% hits | AID 818;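 active = viability at or under a set limit, the compound median less 4 SD, cut at about 6% in these data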
Hits are given with their value; i = inactive; nt = not tested or not shown; + = active, no number.

SMILES | Autophagy mod | Dynein cargo inh | Lmaj promast | HCT116 PTEN-null | HCT116 bCat-KO
COc1ccccc1N(C)S(=O)(=O)c1ccc(C(=O)NCc2ccc3c(c2)OCO3)cc1 | i | i | 99.3 | nt | nt
COc1ccccc1N1CCN(C2CCN(C(=O)c3cccs3)CC2)CC1 | i | i | i | i | i
COc1ccccc1NC(=O)C1=C(C)N(c2ccccc2)C(=S)NC1c1cccc(C(F)(F)F)c1 (stereo not given) | i | i | i | i | i
Cc1cc(C(=O)NNc2c(Cl)cccc2Cl)n(C(C)(C)C)n1 | nt | i | nt | nt | nt
CC(SCc1ccccc1)C(=O)N/N=C/c1ccc2c(c1)OCO2 (stereo not given) | i | i | 75 | i | i
CC1=C(C(=O)OC2CCCCC2)C(c2ccco2)C2=C(CC(C)(C)CC2=O)N1 (stereo not given) | i | i | 59 | i | i
N#CCSc1nc2c(sc(=S)n2Cc2ccco2)c(=O)n1-c1ccc(F)cc1 | i | i | 96 | i | i
Cc1ccc(C(=O)N2CCN(c3ncnc4c3cnn4-c3ccccc3)CC2)cc1 | i | i | 53.0 | nt | nt
CC1CCN(C(C(=O)O)c2ccccc2)CC1 (stereo not given) | i | i | i | nt | nt
COc1ccccc1NC(=O)C12CCC(C)(C(=O)C1)C2(C)C (stereo not given) | i | i | i | nt | nt
COc1cc(CNCc2cccnc2)ccc1OCC(=O)NC(C)(C)C | i | i | 92 | nt | nt
Cc1cc(N2CCN(C)CC2)nc2ccc(NC(=O)CCC(=O)NCCC3=CCCCC3)cc12 | i | i | 100 | nt | nt
O=C1Nc2ccccc2C12OCC1(CO2)COC2(OC1)C(=O)Nc1ccccc12 (stereo not given) | i | i | 91 | i | i
N#CCCN/N=C(/Cc1nc2ccccc2[nH]1)c1cccc(Cl)c1 | i | i | 78 | i | i
O=C(Nc1ncccc1Cl)c1ccccc1F | i | i | 72 | i | i
COc1ccc(N2CCN(c3cc(C)c4ccccc4n3)CC2)cc1 | i | i | i | nt | nt
Cc1cccc(Nc2ncnc3ccc(Br)cc23)c1 | i | i | 56 | nt | nt
CC1CC(C)CN(CC(O)COc2ccc3c(c2)CCC3)C1 (stereo not given) | i | i | 89 | i | i
O=C(NC(=S)NC1C2CC3CC(C2)CC1C3)C12CC3CC(CC(C3)C1)C2 (stereo not given) | i | i | 51 | i | i
CN(CC(O)COc1ccccc1F)C1CCCCC1 (stereo not given) | i | i | i | nt | nt
Cc1ccc(S(=O)(=O)N2CCN(C3CC(=O)N(Cc4ccccc4)C3=O)CC2)cc1C (stereo not given) | i | i | 93 | i | i
S=C(NCCc1ccccc1)N1CCn2cccc2C1c1cccnc1 (stereo not given) | i | i | 95 | nt | nt
CCOC(=O)C1CCCN(c2ncnc3c2[nH]c2cccc(OC)c23)C1 (stereo not given) | i | i | 76 | i | i
S=C(Nc1ccc2[nH]ccc2c1)NC1CCCCC1 | nt | i | nt | nt | nt
CCOc1cc(/C=C(/C#N)c2nc3ccccc3[nH]2)ccc1Oc1ccc([N+](=O)[O-])cn1 | i | i | i | i | i
SMILES | Autophagy mod | Dynein cargo inh | Lmaj promast | HCT116 PTEN-null | HCT116 bCat-KO
Cc1ccc([N+](=O)[O-])cc1S(=O)(=O)Nc1ccc(C(=O)N(C)C)cc1 | + | i | i | nt | nt
O=C(Nc1cnn(Cc2ccc(F)cc2)c1)c1cnccn1 | i | i | i | i | i
O=C(c1cccs1)c1cn(CC(=O)N2CCc3ccccc3C2)c2ccccc12 | i | i | i | i | i
CN(C)c1ccc(/C=N/n2c(-c3ccccc3Br)n[nH]c2=S)cc1 | nt | i | nt | nt | nt
CC(C)(C)CC(C)(C)N=C1NS(=O)(=O)c2cc([N+](=O)[O-])ccc21 | i | i | 100 | nt | nt
CC(=O)N1c2ccc(Cl)cc2C2C=CCC2C1c1cccc2ccccc12 (stereo not given) | i | i | i | i | i
Cc1cccc(N2CCN(C(=O)c3cc(S(=O)(=O)N(C)C)ccc3N3CCCC3)CC2)c1C | i | i | 53.8 | nt | nt
COc1ccccc1CNC(=O)C1CCN(S(=O)(=O)c2c(C)noc2C)CC1 | i | i | 99.9 | i | i
CN(CC(O)COc1ccc(S(=O)(=O)N2CCOCC2)cc1)C1CCCCC1 (stereo not given) | i | i | 97 | i | i
O=S(=O)(NCCCN1CCOCC1)c1ccc2c(c1)OCCO2 | i | i | i | nt | nt
O=C(CC1CC2CCC1C2)Nc1nc(-c2ccccn2)cs1 (stereo not given) | i | i | 100 | nt | nt
CCCC12CN3CCN(CC(C3)/C1=N\NC(=O)c1ccccc1Cl)C2 | i | i | i | nt | nt
COc1cccc(CSc2nc3ccccc3cc2C=O)c1 | i | i | 97 | i | i
COc1ccc(CN2C3CCCC2CC(NC(=O)Nc2ccccc2)C3)cc1 (stereo not given) | i | i | 93.7 | i | i
Cc1cccc(NC(=O)CSc2nsc(SCC(=O)Nc3cccc(C)c3)c2C#N)c1 | i | i | 69 | i | i
O=C(COC(=O)c1cc2ccccc2oc1=O)Nc1ccc(F)cc1F | nt | i | nt | nt | nt
Cc1cc(C)c2sc(NC(=O)CN3C(=O)CCC3=O)nc2c1 | nt | i | nt | nt | nt
CC(C)C(=O)Nc1ccc(C(=O)NNC(=O)CCc2ccccc2)cc1 | i | i | i | i | i
COc1ccc(OCCC(=O)NCc2ccccc2)cc1 | i | i | i | i | i
Cc1ccc(C)n1-c1ccc(C(=O)NN=C2CCCC2)cc1 | i | i | i | nt | nt
COc1ccccc1N1CCN(C(=O)c2ccc3[nH]c4c(c3c2)CC(C)CC4)CC1 (stereo not given) | i | i | 99 | i | i
Cc1ccc(/C=N/NC(=O)CNC(=O)c2ccc(S(=O)(=O)N(C)C)cc2)cc1 | i | i | i | nt | nt
Cc1ccc(-c2cc(-c3ccc(C)o3)nc(N)c2C#N)cc1 | i | i | i | i | i
O=C(CSc1nc2ccccc2n1Cc1ccc(Cl)cc1)N/N=C/c1ccc(C(=O)O)cc1 | i | i | i | nt | nt
CCOC(=O)c1c(CSc2ccccc2)n(C)c2cc(Br)c(OCC(O)CNC(CO)(CO)CO)cc12 (stereo not given) | i | i | i | 2.1 | 1.5
SMILES | Autophagy mod | Dynein cargo inh | Lmaj promast | HCT116 PTEN-null | HCT116 bCat-KO
O=C(c1ccc(Cn2c(=O)[nH]c3ccccc3c2=O)cc1)N1CCN(c2ccc(Cl)cc2)CC1 | i | i | 95.9 | i | i
COc1ccccc1Nc1ncnc2ccc(C)cc12 | i | i | 71 | i | i
CCCCCCC(=O)Nc1nc(C)c(-c2csc(Nc3cc(Cl)ccc3C)n2)s1 | i | i | i | i | i
Cc1cccc(C(=O)N/N=C/c2ccc3c(c2)OCO3)n1 | i | i | i | i | i
CCCCSCCCNC(=S)Nc1ccccc1C | i | i | i | nt | nt
O=C(Nc1cccc(F)c1)N1CCN(C/C=C/c2ccccc2)CC1 | i | i | 68 | i | i
C=CC[n+]1c(-c2ccc(Cl)cc2Cl)csc1Nc1c(C)n(C)n(-c2ccccc2)c1=O | i | i | i | nt | nt
Cc1ccccc1NC(=O)NC1CCCCC1C (stereo not given) | i | i | i | nt | nt
CC1C[N+](=C2C=C(N3CCOCC3)CC(C)(C)C2)CC(C)O1 (stereo not given) | nt | i | nt | nt | nt
COc1cc(C(=S)N2CCCC2)ccc1O | i | i | i | i | i
Cc1ccc(S(=O)(=O)[N-]c2nc3ccccc3nc2-n2cc[n+](CCC(C)C)c2)cc1 | i | i | 99 | i | i

Bioassay records: PubChem, several laboratories
